Screening data (PubChem BioAssay)
LEDGF integ inh – blocks HIV-1 LEDGF/p75-dependent DNA integration. inhibition, % at 3.7 µM. actives 0.64% (n = 370,000). TR-FRET IN-LEDGF/p75 DNA integration, Eu/Cy5;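 active = inhibition above the screen-wide mean plus 3 SD, cut at about 13% in these data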;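 also: signal is the Cy5 over europium emission ratio at 671 and 618 nm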
SIAE inh – inhibitors of human sialic acid acetylesterase SIAE; inhibition, % at 9.66 µM; SIAE FP-Rh probe binding, fluorescence polarization; actives 0.69% (n = 370,000); AID 1053197;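 active = inhibition above a cutoff: mean of compounds within the control limits plus 3 SD of those, cut at about 17% in these data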
TDP2 inh – blocks human TDP2 phosphodiesterase activity | O95551 | recombinant TDP2, T5PNP hydrolysis, p-nitrophenol absorbance 415 nm | inhibition, % at 12.8 µM | actives 0.34% (n = 370,000);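 active = inhibition above the mean of all tested compounds plus 3 SD, set per campaign, cut at about 25% in these data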
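Read-out basis: percent inhibition. System: recombinant human TDP2. Buffer or medium: Mg2+-containing Tris-HCl buffer, pH 7.5. Repeats: single replicate. Timing: reaction 2 h, 37 °C. Benchmarks: high control without enzyme, low control DMSO plus TDP2. Probe or stimulus: 5 mM T5PNP. Doses: 12.8 µM only. Measured by: epi absorbance of p-nitrophenol freed from T5PNP by hydrolysis.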
UHRF1 MBD2 ctr – human UHRF1 methylated DNA binding inhibitors. AID 687016. Q96T88. actives 0.75% (n = 370,000). inhibition, % at 4.4 µM. UHRF1 binding to methylated oligo, TR-FRET; in the data active = inhibition above about 21%;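 also: UHRF1 SRA domain binding a hemimethylated CpG hairpin DNA probe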
MBD2 DNA inh – MBD2-methylated oligo binding inhibition. Q9UBB5. TR-FRET, MBD2 binding to methylated oligonucleotide. inhibition, % at 4.4 µM. actives 0.31% (n = 370,000). AID 686964; in the data active = inhibition above about 13%
PRMT1 FP inh – inhibitors of human PRMT1; Q99873; recombinant PRMT1, activity-based probe fluorescence polarization; inhibition, % at 2.79 µM; actives 1.3% (n = 370,000); AID 652257;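 active = inhibition above about 21% made by adding two undisclosed values, limit read from the data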
Target sequence (Q99873 whole entry, looked up): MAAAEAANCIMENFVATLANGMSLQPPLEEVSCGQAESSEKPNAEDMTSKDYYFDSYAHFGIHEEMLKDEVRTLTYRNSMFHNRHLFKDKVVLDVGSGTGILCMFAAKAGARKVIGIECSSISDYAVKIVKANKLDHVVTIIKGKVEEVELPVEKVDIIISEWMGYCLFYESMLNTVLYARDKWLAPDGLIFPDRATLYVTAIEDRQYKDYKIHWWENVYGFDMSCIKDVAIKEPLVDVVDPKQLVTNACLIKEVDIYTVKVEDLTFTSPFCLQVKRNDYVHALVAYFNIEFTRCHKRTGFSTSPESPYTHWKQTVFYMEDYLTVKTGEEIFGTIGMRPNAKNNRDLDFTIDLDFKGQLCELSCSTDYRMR
SIAE confirm – confirmation of human SIAE inhibitors | shares compounds with SIAE inh | SIAE FP-Rh activity-based probe, fluorescence polarization | AID 1117263 | inhibition, % at 9.66 µM | actives 13% (n = 2,300);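 active = mean inhibition of the replicates above the hit cutoff set in the primary screen, cut at about 17% in these data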;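 also: inhibitors lower polarization as more probe stays unbound to SIAE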
Hits are given with their value; – = inactive; · = no result given. This is a sample that favours compounds with a hit; in the whole collection about 3.3% have one here.

SMILES	LEDGF integ inh	SIAE inh	TDP2 inh	UHRF1 MBD2 ctr	MBD2 DNA inh	PRMT1 FP inh	SIAE confirm
C=CCN1C(=O)[C@H](CC(=O)N2CCCC2)[C@@]2(C(=O)OCC)CCCC=C12	–	–	–	–	–	–	·
NC1=[N+](Cc2ccccc2)C(Cc2ccccc2)C2C(=C3CCCCC3n3c(=O)n(-c4ccccc4)c(=O)n32)N1 (stereo not drawn)	–	–	–	–	–	–	·
Cc1ccnc(NC(=S)N2CCC(Nc3cccc(C(F)(F)F)c3)CC2)c1	–	–	–	–	–	–	·
CCC(=O)NC(c1ccco1)c1cc(Br)c2cccnc2c1O (stereo not drawn)	–	19	–	–	–	–	–
COc1ccc(CNc2cccc3[nH]c(C(F)(F)F)nc23)cc1OC	–	19	–	–	–	–	–
COC(=O)c1cc(-c2ccc(C)c3ccccc23)c(=O)n2c1CCC2	–	–	–	–	–	–	·
CCCCc1ccc2nc(NC(=O)c3ccc(Br)o3)sc2c1	–	–	–	–	–	–	·
CCOc1ccc(NC(=O)CSC2=NCCN2)cc1	–	–	–	–	–	–	·
Clc1ccc([C@H]2OC[C@@]3(CNCCN4CCOCC4)CS[C@H](c4ccc(Cl)cc4)N23)cc1	–	–	–	–	–	–	·
Nc1[nH]c(C(=O)c2ccccc2)c(-c2ccc(Cl)cc2Cl)c1C(=O)NCCc1c[nH]c2ccccc12	–	18.9	–	–	–	–	–
Cc1ccccc1S(=O)(=O)N1CCC(c2nc3ccccc3o2)CC1	–	–	–	–	–	–	·
Cc1c(C(=O)Nc2ccc3c(c2)CCC3)cccc1[N+](=O)[O-]	–	18	–	–	–	–	–
Cc1ccc2nc(CN(C)C(=O)[C@@H](Cc3ccccc3)NC(=O)[C@H]3O[C@@H](n4cnc(C(N)=O)n4)[C@H](O)[C@@H]3O)[nH]c2c1	–	68.0	–	–	–	–	74.4
O=C(O)[C@H](Cc1ccccc1)NC(=O)[C@H]1O[C@@H](n2ccc(=O)[nH]c2=O)[C@H](O)[C@@H]1O	–	–	–	–	–	–	·
Oc1ccc(CCNc2c3ccccc3nc3ccccc23)cc1O	–	19	–	–	–	–	29
Nc1[nH]c2cc(Cl)ccc2c1C(=O)NCCc1ccc(Cl)cc1	–	19	–	–	–	–	19
COCCCn1c2nc3ccccc3nc2c2c(=O)n(Cc3ccc(Cl)cc3)cnc21	–	–	–	–	–	–	·
O=C(NC1CCSc2ccccc21)c1ccc([N+](=O)[O-])cc1 (stereo not drawn)	–	–	–	–	–	–	·
COc1cc(/C=N/NC(=O)c2ccc(Cn3cc([N+](=O)[O-])cn3)o2)cc(Br)c1O	–	–	–	–	–	–	·
Cc1ccccc1C(=O)Nc1nnc(-c2cccnc2)o1	–	18	–	–	–	–	–
Cc1ccc(N=Cc2ccc(N(C)C)cc2)cc1	–	–	–	–	–	–	·
O=C1OC(c2ccccc2)=NC12CC2c1ccc(Cl)cc1 (stereo not drawn)	–	23	–	–	–	–	70
O=C1c2cccc3cccc(c23)C(=O)N1c1ccc(O)cc1	–	–	–	–	–	–	·
CCCCCCC/C=C(\C)[C@@H](O)[C@@H](C)C(=O)N1CCC[C@@H]1C(=O)O[C@H](C(=O)O[C@@H](C)C(=O)O)[C@@H](C)CC	–	–	–	–	–	–	·
Cc1ccc(N/N=C(\C#N)C(N)=S)c(C)c1	–	54.0	–	–	–	–	–
SMILES	LEDGF integ inh	SIAE inh	TDP2 inh	UHRF1 MBD2 ctr	MBD2 DNA inh	PRMT1 FP inh	SIAE confirm
O=C(NCC(c1ccccc1)c1ccccc1)[C@H](Cc1ccccc1)NC1(C(=O)NC2CCCCC2)CCCCCC1	–	–	–	–	–	–	·
O=C(N[C@@H](Cc1cccnc1)C(=O)N1CCC[C@H]1C(=O)NCCc1ccccc1Cl)c1ccc(Cl)cc1Cl	–	–	–	–	–	–	·
Cc1nn(-c2cccc(Cl)c2)c2c1C(c1ccncc1)C(C#N)=C(N)O2 (stereo not drawn)	–	20	–	–	–	–	–
CCOc1ccc(CCNC(=O)Cc2ccc(NC(=O)C3=C(C)OCCS3)cc2)cc1	–	19	–	–	–	–	–
Cc1ccc(/C(N)=N/OC(=O)Cc2cccs2)cc1	–	–	–	–	–	–	·
COc1ccc(-c2nn(-c3ccccc3)cc2/C=N/Nc2ccc3ccccc3n2)cc1OC	–	19	–	–	–	–	–
CCN1C(=O)/C(=C2/C(=O)N3c4c(cc(OC(C)=O)cc42)C(C)=CC3(C)C)SC1=S	–	17.1	–	–	–	–	–
Cc1cccc(NC(=O)Nc2ccccc2C(=O)N2CCCC2)c1	–	–	–	–	–	–	·
COC(=O)CC1=NN(c2ccc(OC)cc2)C(=O)/C1=C\c1ccc(Cl)cc1	–	17	–	–	–	–	–
CCOc1ccc(S(=O)(=O)NCCC(=O)OCN2C(=O)c3ccccc3C2=O)cc1	–	17.9	–	–	–	–	–
Cc1ccc(-c2cnc(SCCNC(=O)c3ccco3)[nH]2)cc1	–	17.3	–	–	–	–	–
CCN(CC)S(=O)(=O)c1ccc(C(=O)NCc2ccc3c(c2)cc(C)n3C)cc1	–	28.3	–	–	–	–	–
Cc1nn2c(N3CCOCC3)cc(C(C)C)nc2c1-c1ccccc1	–	–	–	–	–	–	·
CC(=O)Nc1ccc(OCC(O)Cn2c(C)nc3ccccc32)cc1 (stereo not drawn)	–	18.6	–	–	–	–	–
COc1cc(CNC(=O)c2cc(C(=O)NCc3cc(OC)cc(OC)c3)n(C)n2)cc(OC)c1	–	19.9	–	–	–	–	–
CCCCC1OC2(C)OC(=N)C1(C#N)C(C#N)(C#N)C2c1ccccc1 (stereo not drawn)	–	38.0	–	–	–	–	–
O=C(N[C@H]1CC[C@@H](CCNS(=O)(=O)c2ccccc2Cl)O[C@@H]1CO)c1ccccc1	–	–	–	–	–	–	·
CN(C(=S)Nc1ccc(Oc2ccccc2)cc1)c1ccc(O)cc1	–	21	–	–	–	–	–
Nc1ccn([C@@H]2O[C@H](C(=O)N[C@H](Cc3ccccc3)C(=O)N3CCN(C(=O)N4CCCCC4)CC3)[C@@H](O)[C@H]2O)c(=O)n1	–	23.4	–	–	–	–	18.4
COc1cccc(-c2cc(CNC(=O)[C@H]3O[C@@H](n4cnc(C(N)=O)n4)[C@H](O)[C@@H]3O)no2)c1	–	77	–	–	–	–	80
O=C(N[C@H](CO)Cc1ccccc1)[C@H]1O[C@@H](n2ccc(=O)[nH]c2=O)[C@H](O)[C@@H]1O	–	48	–	–	–	–	44
CCC[C@H]1[C@@H](OC(=O)N2CCCC2)CC[C@@]23CCCN2C(=O)CCC[C@@H]13	–	–	–	–	–	–	·
CCCC1CCC2(CCCN2CCOC(=S)Nc2ccccc2Br)CC1 (stereo not drawn)	–	–	–	–	–	–	·
CCCCN(C(=O)c1cccc(N2C(=O)c3ccccc3C2=O)c1)c1c(N)n(CC(C)C)c(=O)[nH]c1=O	–	–	–	–	–	–	·
